Assay outcomes as filed in PubChem BioAssay.
MrgX1 allo act: human MrgX1 positive allosteric modulation, primary screen | Q96LB2 | MrgX1-HEK293, Fluo-4 calcium flux, FDSS; active compounds read high | B-score at 10 µM | 310,000 compounds, 0.63% hits | AID 588675;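 active = plate-corrected calcium response at least 3 library SD above typical, normal starting fluorescence, not activating the receptor alone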;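 also: compound read alongside a low EC10 to EC30 dose of BAM8-22 agonist; peak minus trough fluorescence over baseline measured at the second addition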
Target sequence (Q96LB2 whole entry, looked up): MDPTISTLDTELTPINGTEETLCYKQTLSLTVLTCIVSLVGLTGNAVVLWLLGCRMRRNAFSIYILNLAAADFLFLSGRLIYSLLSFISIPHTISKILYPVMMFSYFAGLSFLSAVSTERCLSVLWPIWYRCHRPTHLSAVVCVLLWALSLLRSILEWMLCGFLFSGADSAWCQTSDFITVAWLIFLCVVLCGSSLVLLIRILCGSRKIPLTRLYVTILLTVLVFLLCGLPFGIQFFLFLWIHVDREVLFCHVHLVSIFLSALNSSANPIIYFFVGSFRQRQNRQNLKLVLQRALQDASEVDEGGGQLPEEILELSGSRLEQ
Cl transport mod: modulators of human KCC2 chloride dependent transport; Q9H2X9; KCC2 cells, thallium flux FluoZin-2 fluorescence; B-score of Tl+ flux slope (higher = more flux/activation; lower = inhibition) at 10 µM; 190,000 compounds, 2.2% hits;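 active = thallium flux slope and its plate-corrected score both differing from the plate sample mean at a set confidence after two filtering rounds, in either direction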;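 also: slope of fluorescence scaled to starting intensity during 10 to 20 s after thallium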
MrgX1 agonist: human MrgX1 receptor agonism, primary screen | B-score at 10 µM | 310,000 compounds, 0.44% hits | Q96LB2 | MrgX1-HEK293 cells, Fluo-4 calcium fluorescence, agonist mode; active compounds read high | AID 588627;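 active = calcium response B-score plate-corrected fluorescence ratio at least 3 library SD, with starting fluorescence B-score inside 5 SD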
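Assay system: MrgX1-expressing HEK293 cells / Amount: fifteen thousand cells per well / Doses: test compound in the initial addition of three / Timing: cells plated overnight, dye loaded 0.5 h 37 °C, 0.5 h room temperature / Technique: kinetic calcium dye fluorescence, Fluo-4 NW / Control set: positive and negative controls per plate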
RGS4 inh: human RGS4 inhibition. P49798. HEK293 M3R/RGS4 inducible, Fluo-4 calcium flux; active compounds read high; triggered by carbachol at its EC20. B-score at 10 µM. 310,000 compounds, 0.45% hits;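 active = B-score, a plate-corrected calcium signal, over three deviations above library mean, with baseline fluorescence within five deviations of library mean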;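 also: RGS4 expression induced by doxycycline in cells with stable M3 receptor; B-score is computed from the integrated fluorescence ratio over baseline after carbachol; higher B-score means a larger calcium signal and so more RGS4 inhibition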
Target sequence (P49798 whole entry, looked up): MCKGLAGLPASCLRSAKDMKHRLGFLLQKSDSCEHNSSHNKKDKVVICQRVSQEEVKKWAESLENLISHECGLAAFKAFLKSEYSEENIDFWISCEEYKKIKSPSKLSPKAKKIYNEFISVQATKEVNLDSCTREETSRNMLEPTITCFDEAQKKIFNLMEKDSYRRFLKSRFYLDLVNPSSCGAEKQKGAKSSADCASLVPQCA
MrgX1 antagonist: antagonists of human MrgX1 receptor; Q96LB2; MRGX1-HEK293 calcium flux, Fluo-4, BAM8-22 antagonism; active compounds read low; B-score at 10 µM; 310,000 compounds, 1.3% hits;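 active = calcium-response B-score plate-corrected more than 3 library SD below zero, starting fluorescence within 5 deviations, no agonist response on first addition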;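 also: peak minus trough fluorescence over baseline after final BAM8-22 challenge near maximal dose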
RGS4 act: potentiators or activators of RGS4. HEK293 M3R/inducible RGS4, carbachol calcium flux Fluo4; active compounds read low. 310,000 compounds, 0.92% hits. B-score at 10 µM;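 active = B-score of the integrated calcium signal more than 4 SD below the library mean, with starting fluorescence not abnormally high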;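 also: negative B-score means reduced calcium response which marks RGS4 activation or potentiation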
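Assay system: HEK293 FlpIn-TREx cells, stable M3R, doxycycline-inducible RGS4 / Probe or stimulus: carbachol, ECmax concentration / Times: overnight RGS4 induction, 30 min dye load 37 °C, 20 min compound RT / Signal: kinetic calcium fluorescence imaging with Fluo4-AM dye, 2 µM / Measure: Agonist-evoked peak-minus-minimum fluorescence over baseline, integrated ratio, B score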
KCC2 sec1: KCC2 (human) modulation, secondary assay; shares compounds with Cl transport mod; HEK293-KCC2, thallium flux, FluoZin2 fluorescence; active compounds read high; normalised thallium flux (F/F0 slope) at 10 µM; 3,700 compounds, 15% hits;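 active = thallium flux slope above the same plate's solvent-only control mean plus 3 SD; inconclusive = the two replicate wells disagree; inactive = no significant difference from solvent-only control wells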
KCC2 bumet counter: thallium flux persisting under bumetanide in KCC2 cells, counter-screen secondary assay; shares compounds with Cl transport mod; HEK293-KCC2 + bumetanide/ouabain, thallium flux FluoZin2; active compounds read high; normalized thallium flux at 10 µM; 3,700 compounds, 49% hits;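 active = thallium entry rate above the same plate's blocked-transporter control wells by more than 3 SD; inconclusive = the two repeat wells disagree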;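 also: raw slope of fluorescence over initial fluorescence between 10 and 20 s after thallium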
KCC2 secondary2: confirmation of human KCC2 transport modulators | shares compounds with Cl transport mod | HEK293-KCC2, thallium flux FluoZin2 fluorescence; actives lie on both sides; F/F0 rise rate, 10–20 s post-thallium | normalized thallium flux at 10 µM | 3,700 compounds, 23% hits;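 active = thallium flux slope more than 3 SD above or below the plate's solvent-only control mean, mostly below; inconclusive = the two repeat wells disagreed; inactive = no significant shift from solvent-only controls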;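 also: raw slope with 0.1% DMSO as baseline and bumetanide as block control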
HEK counter1: acts in parental HEK cells, KCC2 counter-screen; HEK293 parental cells, thallium flux FluoZin2, ouabain; baseline-ratio fluorescence slope, 10–20 s after thallium; thallium flux rate (normalised fluorescence) at 10 µM; 3,700 compounds, 46% hits; shares compounds with Cl transport mod; AID 1716;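 active = thallium flux rate significantly above the same plate's solvent-only control wells, beyond their mean plus 3 SD; inconclusive = the two replicate wells gave conflicting results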
KCC2 retest ouab: KCC2 (human) modulation, ouabain retest; raw Tl+ flux slope (below DMSO = inhibition, above = activation) at 10 µM; HEK293-KCC2, thallium flux FluoZin2 fluorescence; bidirectional: low = inhibitor, high = activator; 3,700 compounds, 48% hits; shares compounds with Cl transport mod;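 active = thallium flux slope beyond 3 SD from same-plate DMSO control mean in most replicates, usually higher, sometimes lower; inconclusive = repeat tests gave conflicting results; inactive = no significant difference from controls in most replicates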;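 also: slope of initial-normalized fluorescence between seconds 10 and 20 after thallium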
HEK counter2: counter-screen for KCC2 modulators: effect in parental HEK293 cells | shares compounds with Cl transport mod | thallium flux FluoZin-2 fluorescence slope | thallium flux slope at 10 µM | 3,700 compounds, 33% hits;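 active = thallium flux slope above the same plate's solvent-control mean plus 3 SD in both duplicate wells; inconclusive = duplicate wells that disagreed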;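 also: run without ouabain in cells lacking the KCC2 cotransporter; slope of fluorescence scaled to its starting value between 10 and 20 s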
An asterisk follows results filed as active; i = inactive; u = inconclusive; x = no result given. An excerpt weighted towards active compounds, which were near 4.7% of everything screened.

SMILES	MrgX1 allo act	Cl transport mod	MrgX1 agonist	RGS4 inh	MrgX1 antagonist	RGS4 act	KCC2 sec1	KCC2 bumet counter	KCC2 secondary2	HEK counter1	KCC2 retest ouab	HEK counter2
Clc1ccc(-c2csc(NNC3=NCCCCC3)n2)cc1	i	-4.4*	i	i	i	i	u	0.0064	0.03	0.0073	0.019*	0.0095
CC(C)NC(=O)CCn1c(=S)oc2ccccc21	i	-0.0037	i	i	i	i	x	x	x	x	x	x
CCCC(=O)Nc1cccc(-c2nc3cc(C)c(C)cc3o2)c1	i	x	i	i	i	i	0.0056	0.0047	0.031	0.0074	0.019	0.011
CCCN1C(=O)/C(=C/c2ccc(C)o2)NC1=S	i	83*	i	i	i	i	0.022*	0.12*	u	0.05*	0.085*	0.018*
COc1ccc(OC)c(NC(=O)C(Sc2ccccc2)c2ccccc2)c1 (configuration not stated)	i	x	i	i	i	i	0.016	0.0036	0.03	0.007	0.016	0.0094
Oc1c(I)cc(Cl)c2cccnc12	i	77*	i	i	i	i	0.0079	0.1*	0.067*	0.11*	0.11*	0.041*
Cc1cccc(N2CCN(C(=O)Cn3ccc4ccccc4c3=O)CC2)c1C	i	-4.5*	i	i	i	i	0.007	0.0041	0.023*	0.0069	0.016*	0.0097
O=c1c2ccccc2[nH]c(=S)n1Cc1ccccc1	i	x	i	i	i	i	x	x	x	x	x	x
CCN(CC(=O)Nc1c(F)cccc1F)C(=O)Cc1csc(-c2ccc(OC)c(OC)c2)n1	i	x	i	i	i	i	x	x	x	x	x	x
O=C(Cc1ccsc1)NNC(=O)c1cccc(Cl)c1	i	x	i	i	i	i	x	x	x	x	x	x
NC1=NC[C@@H](Cc2ccc(O)cc2)N1CCc1cc(C(F)(F)F)cc(C(F)(F)F)c1	i	-3.2*	i	i	i	i	0.0056	0.0045	0.022*	0.0076	0.014*	0.0096
COc1ccc(CC(C)N2CCN(Cc3ccccc3)CC2)cc1OC (configuration not stated)	i	x	i	i	i	i	x	x	x	x	x	x
CCOc1nc(-c2ccncc2)nc2ccccc12	i	-1.2	i	i	i	i	0.007	0.004	u	0.0063	0.017	0.0096
Cc1ccc(/C=C2\SC(=S)N(C3CCS(=O)(=O)C3)C2=O)o1 (configuration not stated)	i	0.4	i	i	i	i	x	x	x	x	x	x
NC(=O)c1nsc(C(=O)N(c2ccccc2)C(C(=O)NC2CCCCC2)c2ccc(O)cc2)c1N (configuration not stated)	i	x	i	i	i	i	x	x	x	x	x	x
CN(NS(=O)(=O)c1ccc(Br)cc1)c1nc(C(F)(F)F)nc2ccccc12	i	-3.8*	i	i	i	i	0.0066	0.0059	0.029	0.0061	0.018*	0.0098
COc1cccc(N(C(=O)Cn2nnc3ccccc32)C(C(=O)NCc2ccco2)c2cccnc2)c1 (configuration not stated)	x	-0.22	x	i	x	i	x	x	x	x	x	x
CCCn1c(O)c(N=Nc2ccc3ccccc3n2)c2ccccc21	i	-5*	i	i	-4.8*	i	0.01	0.011*	0.03	0.0087*	0.021	0.011
S=C(Nc1ccccc1)c1nc2ccccc2s1	i	9.7*	i	i	i	i	0.0069	0.013*	0.032	0.013*	u	0.014*
CC1(C)Cc2c(cnn2-c2ccc(F)cc2)C(NC(=O)CN2CCCCC2=O)C1 (configuration not stated)	i	x	i	i	i	i	x	x	x	x	x	x
COc1ccc(N=Cc2c(O)[nH]c3ccccc23)cc1	i	-1.3	i	i	i	i	x	x	x	x	x	x
Cc1ccc(NC2=C(N3CCOCC3)C(=O)c3ccccc3C2=O)cc1	i	x	i	i	i	i	0.0055	0.005	0.026*	0.008	u	0.011
CSc1nc2c(c(=O)[nH]c(=O)n2C)n1Cc1ccccc1Cl	i	x	i	i	i	i	x	x	x	x	x	x
COc1ccc(N(CC(=O)Nc2cc(OC)c(OC)cc2C(=O)O)S(=O)(=O)c2c(C)noc2C)cc1	i	x	i	i	i	i	x	x	x	x	x	x
CC(C)N1CCN(C(=O)C2CCC(=O)N(CCc3cccc(F)c3)C2)CC1 (configuration not stated)	x	x	x	i	x	i	x	x	x	x	x	x
SMILES	MrgX1 allo act	Cl transport mod	MrgX1 agonist	RGS4 inh	MrgX1 antagonist	RGS4 act	KCC2 sec1	KCC2 bumet counter	KCC2 secondary2	HEK counter1	KCC2 retest ouab	HEK counter2
Oc1ccccc1/C=N/Nc1nc2ccccc2o1	i	7.2*	i	i	i	i	0.0064	0.012*	0.034	0.012*	u	0.016*
CC(/C=N/NC(=O)Cn1cnc2c1c(=O)n(C)c(=O)n2C)=C\c1ccco1	i	0.1	i	i	i	i	x	x	x	x	x	x
CCOC(=O)c1ccc(NC(=S)N2CCCC(C(=O)N3CCCC3)C2)cc1 (configuration not stated)	i	x	i	i	i	i	x	x	x	x	x	x
COc1ccccc1Nc1nc(N)nc(CSc2nnc(C)s2)n1	i	-0.0088	i	i	i	i	x	x	x	x	x	x
Cc1ccc(N2C(=O)C3Sc4[nH]c(=O)sc4C(c4ccccc4)C3C2=O)cc1 (configuration not stated)	i	-10*	i	x	i	x	0.0074	0.011*	0.023*	0.01*	0.0098*	0.011
COc1ccc(CC(=O)NC(=S)NNC(=O)COc2c(C)cccc2C)cc1	i	7.3*	27*	i	i	i	0.013*	0.038*	0.034	0.015*	u	0.012*
CC(C)OC(=O)c1nn2c(C(F)(F)F)cc(-c3ccc(Br)o3)nc2c1Br	i	x	i	i	i	i	0.0095	0.0066	0.032	0.0071	0.02	0.011
Cc1ccc2[nH]c(=O)c(C(c3nnnn3C3CCCC3)N(Cc3cccnc3)Cc3ccco3)cc2c1 (configuration not stated)	i	-0.41	i	i	i	i	x	x	x	x	x	x
